ChEMBL document CHEMBL3992564, “Design and synthesis of novel, potent and selective hypoxanthine analogs as adenosine A1 receptor antagonists and their biological evaluation” (Bioorg Med Chem, 2017)
In brackets after ≈: the same amount, converted by molar mass.

How the values were obtained:
Adenosine receptor A1 [1] = target: T1, Adenosine receptor A1 (Homo sapiens, UniProt P30542); assay: Displacement of [3H]DPCPX from human adenosine A1 receptor expressed in HEK293 cell membranes after 90 mins
T1 sequence (P30542 whole entry): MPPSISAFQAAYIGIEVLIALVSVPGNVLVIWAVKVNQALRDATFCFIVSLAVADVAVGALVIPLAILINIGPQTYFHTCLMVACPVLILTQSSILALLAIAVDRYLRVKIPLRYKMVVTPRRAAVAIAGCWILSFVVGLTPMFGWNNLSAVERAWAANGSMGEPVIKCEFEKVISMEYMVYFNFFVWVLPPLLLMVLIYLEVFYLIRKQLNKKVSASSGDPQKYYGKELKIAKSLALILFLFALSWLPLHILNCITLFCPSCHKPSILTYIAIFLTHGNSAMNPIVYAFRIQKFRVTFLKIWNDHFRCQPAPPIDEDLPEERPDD

[2] = target: T2, Adenosine receptor A2b (Homo sapiens) (UniProt P29275); assay: Displacement of [3H]MRS-1754 from human adenosine A2B receptor expressed in HEK293 cell membranes at 1 uM after 90 mins relative to control
T2 sequence (whole entry): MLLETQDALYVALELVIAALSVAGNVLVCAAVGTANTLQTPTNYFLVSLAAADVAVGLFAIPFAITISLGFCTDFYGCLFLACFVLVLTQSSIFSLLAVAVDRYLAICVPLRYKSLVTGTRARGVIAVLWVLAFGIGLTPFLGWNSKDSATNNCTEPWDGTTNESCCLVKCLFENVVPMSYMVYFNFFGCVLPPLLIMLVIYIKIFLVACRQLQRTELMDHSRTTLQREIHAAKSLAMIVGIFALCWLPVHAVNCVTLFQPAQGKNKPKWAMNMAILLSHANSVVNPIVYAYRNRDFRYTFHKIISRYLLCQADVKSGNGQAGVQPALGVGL
Procedure, shortened: (§1)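 Membranes from HEK-293 cells stably transfected with human receptor, pre-treated with adenosine deaminase. Radioligands: 1 nM [3H]DPCPX (A1), 1 nM [3H]ZM241385 (A2A), 1.6 nM [3H]MRS-1754 (A2B), 2 nM [3H]HEMADO (A3). Buffers: Tris pH 7.4 (A1, A2A, A3) or pH 6.5 (A2B), with ADA. Incubated 90 min at room temperature, then filtered. Nonspecific binding defined with 100 µM NECA. Ki from 8 concentrations run in triplicate.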

Adenosine receptor A2a = Adenosine receptor A2a (Homo sapiens, UniProt P29274); assay: Displacement of [3H]ZM241385 from human adenosine A2A receptor expressed in HEK293 cell membranes at 1 uM after 90 mins relative to control; procedure, shortened: as §1
[3] = target: T3, Adenosine receptor A3 (Homo sapiens) (UniProt P0DMS8); assay: Displacement of [3H]HEMADO from human adenosine A3 receptor expressed in HEK293 cell membranes at 1 uM after 90 mins relative to control; procedure, shortened: as §1
T3 sequence (whole entry): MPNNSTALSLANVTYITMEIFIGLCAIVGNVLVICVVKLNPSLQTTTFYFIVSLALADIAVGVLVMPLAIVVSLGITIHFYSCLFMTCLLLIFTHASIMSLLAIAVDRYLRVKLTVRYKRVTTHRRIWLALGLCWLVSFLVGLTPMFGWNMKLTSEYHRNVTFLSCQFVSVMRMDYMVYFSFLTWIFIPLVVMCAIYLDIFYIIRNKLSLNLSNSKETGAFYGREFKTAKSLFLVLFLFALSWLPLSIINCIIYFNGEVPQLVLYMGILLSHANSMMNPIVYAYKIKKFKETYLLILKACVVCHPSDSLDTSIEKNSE

Adenosine receptor A1 [4] = target: T1, Adenosine receptor A1; assay: Antagonist activity at human adenosine A1 receptor expressed in HEK293 cells assessed as reduction in CPA-mediated inhibition of forskolin-stimulated cAMP level preincubated for 15 mins followed by CPA treatment for 15 mins and subsequent addition of forskolin measured after 30 mins by HTRF assay; type: functional, cell-based
[5] = target: T2, Adenosine receptor A2b (Homo sapiens); assay: Antagonist activity at human adenosine A2B receptor expressed in HEK293 cells assessed as reduction in NECA-induced increase in cAMP level at 1 uM preincubated for 15 mins followed by NECA addition measured after 15 mins by HTRF assay relative to control; type: functional, cell-based
Procedure, shortened: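 Overnight HEK-A1 or HEK-A2B cultures were treated with 1 U/mL ADA for 90 min at 37°C. Compound was added for 15 min, then agonist for 15 min (1 nM CPA for A1; 70 nM NECA for A2B) at room temperature in incomplete DMEM with ADA. Rolipram (20 µM) was included for A1 only. cAMP was read by HTRF.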

Liver [6] = assay: Metabolic stability in rat liver microsomes assessed as metabolic rate measured after 30 mins in presence of NADPH; type: ADME, microsome; details: 0.5 h
Liver [7] = assay: Metabolic stability in human liver microsomes assessed as metabolic rate measured after 30 mins in presence of NADPH; type: ADME, microsome; details: 0.5 h
[8] = Metabolic stability in rat liver microsomes assessed as parent compound remaining measured after 30 mins in presence of NADPH; type: ADME, microsome; details: read-out: Stability
[9] = Metabolic stability in human liver microsomes assessed as parent compound remaining measured after 30 mins in presence of NADPH; type: ADME, microsome; details: read-out: Stability
CYP1A2 = target: T4, CYP1A2 (Homo sapiens, UniProt P05177); assay: Inhibition of CYP1A2 (unknown origin) at 5 uM relative to control; type: ADME
T4 sequence (P05177 whole entry): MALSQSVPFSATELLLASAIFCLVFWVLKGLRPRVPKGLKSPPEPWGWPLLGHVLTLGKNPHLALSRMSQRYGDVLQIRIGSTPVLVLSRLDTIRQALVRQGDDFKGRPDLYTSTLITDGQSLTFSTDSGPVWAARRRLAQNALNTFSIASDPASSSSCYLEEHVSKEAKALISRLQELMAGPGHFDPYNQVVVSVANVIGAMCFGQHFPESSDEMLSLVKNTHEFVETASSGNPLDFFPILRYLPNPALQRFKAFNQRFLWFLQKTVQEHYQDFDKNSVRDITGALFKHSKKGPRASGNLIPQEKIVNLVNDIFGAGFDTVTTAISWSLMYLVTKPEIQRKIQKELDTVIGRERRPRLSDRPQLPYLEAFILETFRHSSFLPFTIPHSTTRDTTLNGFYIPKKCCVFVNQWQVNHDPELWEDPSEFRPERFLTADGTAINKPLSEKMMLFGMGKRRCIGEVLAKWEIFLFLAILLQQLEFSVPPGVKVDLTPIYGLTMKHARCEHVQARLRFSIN

CYP2C9 = CYP2C9 (Homo sapiens, UniProt P11712); assay: Inhibition of CYP2C9 (unknown origin) at 5 uM relative to control; type: ADME
CYP2C19 = CYP2C19 (Homo sapiens, UniProt P33261); assay: Inhibition of CYP2C19 (unknown origin) at 5 uM relative to control; type: ADME
CYP2D6 = CYP2D6 (Homo sapiens, UniProt P10635); assay: Inhibition of CYP2D6 (unknown origin) at 5 uM relative to control; type: ADME
CYP3A4 = CYP3A4 (Homo sapiens, UniProt P08684); assay: Inhibition of CYP3A4 (unknown origin) at 5 uM relative to control; type: ADME
[10] = Protein binding in rat plasma at 5 uM; type: ADME, cell-free; details: read-out: PPB (converted)
[11] = Thermodynamic solubility of the compound in pH 2 solution; type: physicochemical; details: read-out: Therm_solubility
[12] = Thermodynamic solubility of the compound in pH 4 solution; type: physicochemical; details: read-out: Therm_solubility
[13] = Thermodynamic solubility of the compound in pH 7.4 solution; type: physicochemical; details: read-out: Therm_solubility
[14] = AUC (0 to t) in Wistar rat at 3 mg/kg, iv by LC-Ms/MS analysis; type: ADME, organism-based; details: in vivo
Procedure, shortened: (§2)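 Male Wistar rats (230 ± 15 g), fasted overnight with water available. IV dose of 3 mg/kg given by tail vein as a solution (0.6 mg/mL, 5 mL/kg). PO dose of 5 mg/kg given by gavage as a suspension. Blood was collected into K2EDTA at 0.008 (IV only) to 24 h and plasma was spun off. Samples were precipitated with acetonitrile and run on LC/MS/MS. Parameters came from non-compartmental analysis of individual animals, mean of n = 4.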

[15] = Volume of distribution at steady state in Wistar rat at 3 mg/kg, iv by LC-Ms/MS analysis; type: ADME, organism-based; details: in vivo, read-out: Vdss
Procedure, shortened: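 Male Wistar rats (230 ± 15 g), fasted overnight with water available. IV dosing at 3 mg/kg by tail vein as solution (0.6 mg/mL, 5 mL/kg). PO dosing at 5 mg/kg by oral gavage. Serial blood sampling into K2EDTA from 0.008 (IV only) to 24 h. Plasma precipitated with acetonitrile containing internal standard and analysed by LC/MS/MS. Non-compartmental parameters calculated per animal; values are means of n = 4.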

[16] = Clearance in Wistar rat at 3 mg/kg, iv by LC-Ms/MS analysis; type: ADME, organism-based; details: in vivo; procedure, shortened: as §2
[17] = Elimination half life in Wistar rat at 3 mg/kg, iv by LC-Ms/MS analysis; type: ADME, organism-based; details: in vivo, read-out: beta t1/2 (converted); procedure, shortened: as §2
[18] = Drug metabolism assessed as hydroxylation at C-8 cyclopentyl by metabolic soft spot analysis; type: physicochemical
[19] = Drug metabolism assessed as N-oxidation by metabolic soft spot analysis; type: physicochemical

CYP2C9, sequence (P11712 whole entry): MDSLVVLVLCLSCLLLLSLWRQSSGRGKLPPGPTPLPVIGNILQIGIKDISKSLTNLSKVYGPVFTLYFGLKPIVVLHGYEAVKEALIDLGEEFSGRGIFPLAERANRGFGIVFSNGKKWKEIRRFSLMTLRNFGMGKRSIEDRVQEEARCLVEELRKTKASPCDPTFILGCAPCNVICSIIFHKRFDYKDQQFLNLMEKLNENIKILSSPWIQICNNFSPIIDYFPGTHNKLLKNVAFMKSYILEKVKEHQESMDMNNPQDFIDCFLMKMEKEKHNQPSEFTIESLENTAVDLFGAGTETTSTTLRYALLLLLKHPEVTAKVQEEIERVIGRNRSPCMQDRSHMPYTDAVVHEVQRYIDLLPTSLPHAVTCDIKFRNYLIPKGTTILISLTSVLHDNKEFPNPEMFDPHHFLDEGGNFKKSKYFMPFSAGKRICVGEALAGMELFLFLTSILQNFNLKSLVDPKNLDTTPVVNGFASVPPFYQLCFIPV
Adenosine receptor A2a, sequence (P29274 whole entry): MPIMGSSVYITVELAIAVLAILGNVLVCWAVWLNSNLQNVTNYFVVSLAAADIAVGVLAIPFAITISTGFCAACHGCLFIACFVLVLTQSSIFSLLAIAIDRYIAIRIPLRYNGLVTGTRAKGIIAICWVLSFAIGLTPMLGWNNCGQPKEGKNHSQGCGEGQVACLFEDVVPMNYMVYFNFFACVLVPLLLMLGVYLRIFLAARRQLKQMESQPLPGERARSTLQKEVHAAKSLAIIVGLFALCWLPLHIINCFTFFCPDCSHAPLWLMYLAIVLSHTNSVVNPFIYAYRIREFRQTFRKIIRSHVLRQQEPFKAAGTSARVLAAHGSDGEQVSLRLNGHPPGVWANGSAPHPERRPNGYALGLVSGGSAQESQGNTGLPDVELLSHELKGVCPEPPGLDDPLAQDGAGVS
CYP2D6, sequence (P10635 whole entry): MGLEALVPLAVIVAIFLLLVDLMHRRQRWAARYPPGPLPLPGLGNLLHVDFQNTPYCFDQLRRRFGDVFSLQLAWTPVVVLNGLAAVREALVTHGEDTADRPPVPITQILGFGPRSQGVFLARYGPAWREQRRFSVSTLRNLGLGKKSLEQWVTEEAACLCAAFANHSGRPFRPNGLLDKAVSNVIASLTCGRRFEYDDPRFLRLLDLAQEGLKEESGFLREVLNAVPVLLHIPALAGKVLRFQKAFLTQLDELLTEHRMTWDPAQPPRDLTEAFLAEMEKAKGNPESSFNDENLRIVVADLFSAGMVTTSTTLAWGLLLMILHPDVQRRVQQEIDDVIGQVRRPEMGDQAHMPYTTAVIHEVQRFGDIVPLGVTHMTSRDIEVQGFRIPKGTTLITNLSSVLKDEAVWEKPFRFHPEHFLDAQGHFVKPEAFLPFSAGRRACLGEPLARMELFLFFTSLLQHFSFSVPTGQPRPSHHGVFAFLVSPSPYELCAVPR
CYP3A4, sequence (P08684 whole entry): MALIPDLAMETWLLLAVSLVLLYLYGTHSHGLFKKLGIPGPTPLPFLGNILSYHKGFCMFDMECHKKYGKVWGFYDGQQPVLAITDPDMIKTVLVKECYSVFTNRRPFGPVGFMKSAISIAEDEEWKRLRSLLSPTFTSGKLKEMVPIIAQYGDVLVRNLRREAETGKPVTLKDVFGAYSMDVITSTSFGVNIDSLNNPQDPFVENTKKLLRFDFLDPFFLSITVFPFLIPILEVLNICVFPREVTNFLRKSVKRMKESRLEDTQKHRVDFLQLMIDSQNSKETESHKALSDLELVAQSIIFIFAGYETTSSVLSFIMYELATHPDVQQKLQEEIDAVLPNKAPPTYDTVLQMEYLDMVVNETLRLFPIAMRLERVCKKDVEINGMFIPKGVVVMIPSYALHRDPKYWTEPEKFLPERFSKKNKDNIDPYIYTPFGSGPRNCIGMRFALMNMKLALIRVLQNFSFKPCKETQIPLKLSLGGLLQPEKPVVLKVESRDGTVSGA
CYP2C19, sequence (P33261 whole entry): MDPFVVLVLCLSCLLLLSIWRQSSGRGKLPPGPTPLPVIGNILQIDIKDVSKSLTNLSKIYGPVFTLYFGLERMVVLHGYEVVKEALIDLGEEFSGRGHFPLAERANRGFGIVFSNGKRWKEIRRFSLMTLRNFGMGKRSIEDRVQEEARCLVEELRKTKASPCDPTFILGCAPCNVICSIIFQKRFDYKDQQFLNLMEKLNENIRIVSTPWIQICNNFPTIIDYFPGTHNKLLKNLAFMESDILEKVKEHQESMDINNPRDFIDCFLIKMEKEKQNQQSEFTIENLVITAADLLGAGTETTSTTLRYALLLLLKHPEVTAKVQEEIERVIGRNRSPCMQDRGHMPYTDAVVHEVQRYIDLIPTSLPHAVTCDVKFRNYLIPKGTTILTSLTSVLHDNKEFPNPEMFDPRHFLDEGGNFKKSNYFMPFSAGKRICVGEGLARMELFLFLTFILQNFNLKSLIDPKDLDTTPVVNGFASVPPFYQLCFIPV

Ki (Adenosine receptor A1 [1]): 57 nM
inhibition [2]: 35 to 41%
inhibition (Adenosine receptor A2a): 0%
inhibition [3]: 37%
Ki (Adenosine receptor A1 [4]): 9.6 nM
inhibition [5]: 6%
Drug metabolism (Liver [6]): 0.1 nmol/min/mg
Drug metabolism (Liver [7]): 0.12 nmol/min/mg
remaining at 0.5 h [8]: 68%
remaining at 0.5 h [9]: 60%
inhibition at 5 µM (CYP1A2): 5%
inhibition at 5 µM (CYP2C9): 4%
inhibition at 5 µM (CYP2C19): 3%
inhibition at 5 µM (CYP2D6): 0%
inhibition at 5 µM (CYP3A4): 0%
fraction unbound at 5 µM [10]: 0.2
solubility thermodynamic [11]: 2590 µM (≈ 897 µg/mL)
solubility thermodynamic [12]: 276 µM (≈ 95.6 µg/mL)
solubility thermodynamic [13]: 182 µM (≈ 63.1 µg/mL)
AUC(0-t) [14]: 3 µM·h
Vd [15]: 0.8 L/kg
clearance [16]: 48 mL/min/kg
half-life [17]: 18 min
Drug metabolism [18]: Metabolite_Detected
Drug metabolism [19]: Metabolite_Detected
Structure (SMILES): CCCn1c(OC2CCC(O)C2)nc2nc(C3CCCC3)[nH]c2c1=O (stereo not given)
